Source: ChEMBL document CHEMBL3763107, “Anti-inflammatory neolignans from the roots of Magnolia officinalis” (Bioorg Med Chem, 2016)
pIC50: −log10 of the molar value. The source made the active and inactive calls. No cut-off for these calls is given here.

Key:
Format in all cases: functional, cell-based
[1] = (§1) Antiinflammatory activity in human neutrophils assessed as inhibition of FMLP/CB-induced elastase release using MeO-Suc-Ala-Ala-Pro-Val-p-nitroanilide as substrate incubated for 5 mins by spectrophotometric analysis; conditions: Neutrophil
Outline: (§2)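 Neutrophils from healthy donor blood, isolated by dextran sedimentation, Ficoll gradient and hypotonic lysis, kept in Ca2+-free HBSS pH 7.4 at 4 °C. Cells at 6 × 10^5/mL with 100 µM substrate, 2 min at 37 °C, then drug or 0.1% DMSO vehicle for 5 min. Activated with 100 nM FMLP + 0.5 µg/mL CB. A405 followed continuously; % of drug-free activated control; IC50 from mean of n = 3.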

Neutrophil [2] = experiment: as §1; outline: as §2
[3] = (§3) Antiinflammatory activity in human neutrophils assessed as inhibition of FMLP/CB-induced superoxide anion generation by measuring superoxide dismutase-inhibitable reduction of ferricytochrome c by spectrophotometric analysis; conditions: Neutrophil
Outline: (§4)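 Dextran/Ficoll-purified human neutrophils (6 × 10^5 cells/mL) with ferricytochrome c and 1 mM Ca2+, 2 min at 37 °C. Primed with 1 µg/mL cytochalasin B, then 100 nM FMLP. A550 monitored continuously with stirring. Superoxide taken as the SOD (100 U/mL)-inhibitable reduction using ε 21.1/mM/10 mm. IC50 from mean of n = 3.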

Neutrophil [4] = experiment: as §3; outline: as §4
Neutrophil [5] = experiment: Induction of superoxide anion generation in human neutrophils by spectrophotometric analysis
Neutrophil [6] = experiment: Induction of FMLP/CB-mediated superoxide anion generation in human neutrophils by measuring superoxide dismutase-inhibitable reduction of ferricytochrome c by spectrophotometric analysis
Neutrophil [7] = experiment: Induction of ferricytochrome c reduction in human neutrophils by spectrophotometric analysis

pIC50 [1]	pIC50 [3]	SMILES	inhibition (Neutrophil [2])	inhibition (Neutrophil [4])	Activity (Neutrophil [5])	Activity (Neutrophil [6])	Activity (Neutrophil [7])
5.47	5.26	C=CCc1ccc(O)c(-c2cc(CC=C)cc(OC)c2O)c1	Dose-dependent effect	Dose-dependent effect			
4.74	5.10	C=CCc1ccc(O)c(-c2ccc(O)c(OC)c2)c1	Dose-dependent effect	Dose-dependent effect			
5.70	5.49	CNC(=O)c1cc(Oc2ccc(NC(=O)Nc3ccc(Cl)c(C(F)(F)F)c3)cc2)ccn1 [SORAFENIB]					
6.20		C=CCc1ccc(O)c(-c2cc(CC=C)cc(C=O)c2O)c1	Dose-dependent effect		Active		
5.65		C=CCc1ccc(O)c(-c2cc(O[C@H]3CCc4cc(CC=C)cc(-c5cc(CC=C)ccc5O)c4O3)ccc2O)c1	Dose-dependent effect			Active	
5.44	5.45	C=CCc1ccc(Oc2cc(CC=C)c3c(c2O)O[C@@]2(C)CC[C@@H](C(C)C)[C@@H]3C2)cc1	Dose-dependent effect	Dose-dependent effect			
5.48		C=CCc1ccc(Oc2cc(CC=C)cc(O)c2O)cc1 [OBOVATOR]	Dose-dependent effect				Active
4.83	4.96	C=CCc1ccc(O)c(-c2cc(CC=C)cc([C@@H]3C=C(C)CC[C@H]3C(C)C)c2O)c1	Dose-dependent effect	Dose-dependent effect			
5.67	5.38	C=CCc1ccc(O)c(-c2cc(CC=C)cc([C@H]3C[C@@](C)(O)CC[C@@H]3C(C)C)c2O)c1	Dose-dependent effect	Dose-dependent effect			
5.45	5.09	C=CCc1ccc(O)c(-c2cc(CC=C)cc([C@H]3C[C@](C)(O)CC[C@@H]3C(C)C)c2O)c1	Dose-dependent effect	Dose-dependent effect			
4.97	4.82	C=CCc1ccc(O)c(-c2cc(CC=C)cc([C@@H]3[C@@H](C(C)C)CC[C@@](C)(O)[C@@H]3O)c2O)c1	Dose-dependent effect	Dose-dependent effect			
5.42	4.72	C=CCc1ccc(O)c(-c2ccc(O[C@@H]3CCc4cc(CC=C)cc(-c5cc(CC=C)ccc5O)c4O3)cc2O)c1	Dose-dependent effect	Dose-dependent effect			
5.59	5.38	C=CCc1ccc(O)c(-c2cc(CC=C)cc3c2O[C@@H]2[C@H]3[C@@H](C(C)C)CC[C@@]2(C)O)c1	Dose-dependent effect	Dose-dependent effect			
5.09	4.84	C=CCc1ccc(O)c(-c2ccc(OC)c(CC=C)c2)c1 [METHYLHONOKIOL]	Dose-dependent effect	Dose-dependent effect			
